Source: ChEMBL document CHEMBL1125170, “A novel series of selective leukotriene antagonists: exploration and optimization of the acidic region in 1,6-disubstituted indoles and indazoles” (1990)
Active and inactive are the calls of the source. No cut-off for these calls is given here.

Columns and labels:
[1] = test system: Cavia porcellus; assay: In vivo percent protection against aerosolized LTD4 induced dyspnea in guinea pig at 30 umol/kg po (180 minutes post oral dosing); 67/11; format: functional
[2] = test system: Cavia porcellus; assay: In vivo percent protection against aerosolized LTD4 induced dyspnea in guinea pig at 30 umol/kg po (60 minutes post oral dosing); 48/12; format: functional
[3] = species on record: Cavia porcellus; assay: In vitro antagonism of 8 nM of peptidoleukotriene (LTE4) induced contraction of guinea pig tracheal spirals at 0.033 X E-7M concentration; format: functional, Trachea
How it was run: (§1)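 Guinea pig tracheal spirals held at 37 °C in modified Krebs' (mM: NaCl 119, KCl 4.6, CaCl2 1.8, MgCl2 0.5, NaHCO3 24.9, NaH2PO4 1.0, glucose 11.1) plus indomethacin 5 μM, resting tension 2 g, isometric recording. After reproducible 8 nM LTE4 responses, compound added for 10 min, then rechallenged. % inhibition is adjusted for the paired vehicle tissue. At least four spirals, paired t test.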

[4] = species on record: Cavia porcellus; assay: In vitro antagonism of 8 nM of peptidoleukotriene (LTE4) induced contraction of guinea pig tracheal spirals at 0.33 X E-7M concentration; format: functional, Trachea; how it was run: as §1
[5] = target: T1, Cysteinyl leukotriene receptor 1 (Cavia porcellus) (UniProt Q2NNR5); assay: Dissociation constant KB = [antagonist]/(dose ratio -1).KB determined in guinea pig tracheal spirals with LTE4 as agonist; format: functional, tissue-based; conditions: Trachea
T1 sequence (whole entry): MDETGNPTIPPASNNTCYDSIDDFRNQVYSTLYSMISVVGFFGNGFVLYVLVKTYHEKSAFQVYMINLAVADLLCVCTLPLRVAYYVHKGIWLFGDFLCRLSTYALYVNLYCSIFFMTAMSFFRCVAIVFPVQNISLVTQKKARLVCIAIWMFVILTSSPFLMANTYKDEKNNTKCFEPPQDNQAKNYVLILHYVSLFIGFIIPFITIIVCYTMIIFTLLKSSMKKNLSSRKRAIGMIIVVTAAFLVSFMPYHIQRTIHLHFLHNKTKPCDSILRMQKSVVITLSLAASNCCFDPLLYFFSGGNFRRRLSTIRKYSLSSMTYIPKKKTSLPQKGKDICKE
How it was run: (§2)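 Isolated guinea pig tracheal strips in Krebs' buffer with indomethacin (5 μM), 37 °C, 95% O2/5% CO2, resting tension 2 g. Carbachol (30 μM) sets the maximum. Antagonist incubated 30 min, then cumulative LTE4 concentration–response curves in log increments, one curve per tissue. EC50 by linear regression, paired vehicle controls. KB = [antagonist]/(DR − 1) (Furchgott).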

[6] = species on record: Cavia porcellus; assay: In vitro antagonism of 8 nM of peptidoleukotriene (LTE4) induced contraction of guinea pig tracheal spirals at 3.3 X E-7M concentration; format: functional, Trachea; how it was run: as §1
[7] = species on record: Cavia porcellus; assay: In vitro antagonism of 8 nM of peptidoleukotriene (LTE4) induced contraction of guinea pig tracheal spirals at 10 X E-7M concentration; format: functional, Trachea; how it was run: as §1
[8] = species on record: Cavia porcellus; assay: In vitro antagonism of 8 nM of peptidoleukotriene (LTE4) induced contraction of guinea pig tracheal spirals at 1 X E-7M concentration; format: functional, Trachea; how it was run: as §1
[9] = species on record: Cavia porcellus; assay: In vitro antagonism of 8 nM of peptidoleukotriene (LTE4) induced contraction of guinea pig tracheal spirals at 0.001 X E-7M concentration; format: functional, Trachea; how it was run: as §1
[10] = species on record: Cavia porcellus; assay: In vitro antagonism of 8 nM of peptidoleukotriene (LTE4) induced contraction of guinea pig tracheal spirals at 0.01 X E-7M concentration; format: functional, Trachea; how it was run: as §1
[11] = species on record: Cavia porcellus; assay: Dissociation constant KB = [antagonist]/(dose ratio -1). KB determined in guinea pig tracheal spirals with LTE4 as agonist.; format: functional, Trachea; how it was run: as §2
[12] = test system: Cavia porcellus; assay: In vivo percent protection against aerosolized LTD4 induced dyspnea in guinea pig at 10 umol/kg po (180 minutes post oral dosing); 37/8; format: functional
[13] = test system: Cavia porcellus; assay: In vivo percent protection against aerosolized LTD4 induced dyspnea in guinea pig at 30 umol/kg po (180 minutes post oral dosing); 89/8; format: functional
[14] = species on record: Cavia porcellus; assay: In vitro antagonism of 8 nM of peptidoleukotriene (LTE4) induced contraction of guinea pig tracheal spirals at 0.1 X E-7M concentration; format: functional, Trachea; how it was run: as §1
[15] = species on record: Cavia porcellus; assay: In vitro antagonism of 8 nM of peptidoleukotriene (LTE4) induced contraction of guinea pig tracheal spirals at 33 X E-7M concentration; format: functional, Trachea; how it was run: as §1
[16] = test system: Cavia porcellus; assay: In vivo percent protection against aerosolized LTD4 induced dyspnea in guinea pig at 100 umol/kg po (60 minutes post oral dosing); 23/6; format: functional
[17] = species on record: Cavia porcellus; assay: In vitro antagonism of 8 nM of peptidoleukotriene (LTE4) induced contraction of guinea pig tracheal spirals at 3 X E-7M concentration; format: functional, Trachea; how it was run: as §1
[18] = test system: Cavia porcellus; assay: In vivo percent protection against aerosolized LTD4 induced dyspnea in guinea pig at 113 umol/kg po (60 minutes post oral dosing); 14/4; format: functional
[19] = test system: Cavia porcellus; assay: In vivo percent protection against aerosolized LTD4 induced dyspnea in guinea pig at 126 umol/kg po (60 minutes post oral dosing); 33/5; format: functional
[20] = species on record: Cavia porcellus; assay: In vitro antagonism of 8 nM of peptidoleukotriene (LTE4) induced contraction of guinea pig tracheal spirals at 100 X E-7M concentration; Not active; format: functional; conditions: Trachea; how it was run: as §1
[21] = test system: Cavia porcellus; assay: In vivo percent protection against aerosolized LTD4 induced dyspnea in guinea pig at 30 umol/kg po (180 minutes post oral dosing); 43/7; format: functional
[22] = test system: Cavia porcellus; assay: In vivo percent protection against aerosolized LTD4 induced dyspnea in guinea pig at 1 umol/kg po (180 minutes post oral dosing); 40/6; format: functional
[23] = species on record: Cavia porcellus; assay: In vitro antagonism of 8 nM of peptidoleukotriene (LTE4) induced contraction of guinea pig tracheal spirals at 100 X E-7M concentration; Not significant; format: functional, Trachea; how it was run: as §1

Structure (SMILES): COc1cc(C(=O)NS(=O)(=O)c2ccccc2)ccc1Cn1ccc2ccc(NC(=O)OC3CCCC3)cc21
- Protection [1]: 67%
- Protection [2]: 48%
- Antagonism [3]: 61%
- Antagonism [4]: 100%
- pKB [5]: 9.5

Structure (SMILES): CCCCC(CC)C(=O)Nc1ccc2ccn(Cc3ccc(-c4nn[nH]n4)cc3OC)c2c1 (stereo unspecified)
- Antagonism [6]: 31%
- pKB [5]: 6.6
- Antagonism [7]: 50%

Structure (SMILES): COc1cc(-c2nn[nH]n2)ccc1Cn1ccc2ccc(NC(=O)CC3CCCC3)cc21
- Antagonism [6]: 79%
- Antagonism [8]: 42%
- Antagonism [7]: 100%

Structure (SMILES): COc1cc(C(=O)NS(=O)(=O)c2ccccc2)ccc1Cn1ncc2ccc(NC(=O)CC3CCCC3)cc21
- Antagonism [9]: 23%
- Antagonism [10]: 100%
- pKB [11]: 10.5

Structure (SMILES): COC(=O)C(C(=O)c1ccc(Cn2ccc3ccc(NC(=O)CC4CCCC4)cc32)c(OC)c1)S(=O)(=O)c1ccccc1 (stereo unspecified)
- Antagonism [10]: 63%
- Antagonism [3]: 94%
- pKB [11]: 10.1

Structure (SMILES): COc1cc(C(=O)NS(=O)(=O)c2ccccc2)ccc1Cn1ncc2ccc(NC(=O)OC3CCCC3)cc21 [ICI-198615]
- Protection [12]: 37%
- Protection [13]: 89%
- Antagonism [10]: 69%
- Antagonism [3]: 100%
- pKB [5]: 10.3

Structure (SMILES): CCCCOC(=O)Nc1ccc2cnn(Cc3ccc(C(=O)NS(=O)(=O)c4ccccc4)cc3OC)c2c1
- Antagonism [3]: 77%
- Antagonism [14]: 100%
- pKB [11]: 9.2

Structure (SMILES): CCCCC(CC)C(=O)Nc1ccc2ccn(Cc3ccc(C(=O)C(C(=O)OC)S(=O)(=O)c4ccccc4)cc3OC)c2c1 (stereo unspecified)
- Antagonism [14]: 65%
- Antagonism [8]: 100%
- pKB [11]: 8.5

Structure (SMILES): COc1cc(C(=O)O)ccc1Cn1ccc2ccc(NC(=O)OC3CCCC3)cc21
- Antagonism [15]: 100%
- Protection [16]: 23%
- Antagonism [8]: 61%
- pKB [5]: 7.8

Structure (SMILES): CCCCC(CC)C(=O)Nc1ccc2ccn(Cc3ccc(C(=O)NS(=O)(=O)CCCC)cc3OC)c2c1 (stereo unspecified)
- Antagonism [17]: 63%
- Antagonism [7]: 100%

Structure (SMILES): CCCCC(CC)C(=O)Nc1ccc2ccn(Cc3ccc(C(=O)NS(=O)(=O)c4ccccc4)cc3OC)c2c1 (stereo unspecified)
- Antagonism [14]: 27%
- Antagonism [8]: 100%
- pKB [11]: 8.6

Structure (SMILES): CCCCC(CC)C(=O)Nc1ccc2ccn(Cc3ccc(C(=O)O)cc3OC)c2c1 (stereo unspecified)
- Antagonism [15]: 100%
- pKB [5]: 6.6
- Antagonism [7]: 59%

Structure (SMILES): CCC(C(=O)Nc1ccc2cnn(Cc3ccc(C(=O)O)cc3OC)c2c1)c1ccccc1 (stereo unspecified)
- Antagonism [6]: 30%
- Protection [18]: 14%
- pKB [5]: 7.1

Structure (SMILES): COC(=O)C(C(=O)c1ccc(Cn2ncc3ccc(NC(=O)OC4CCCC4)cc32)c(OC)c1)S(=O)(=O)c1ccccc1 (stereo unspecified)
- Antagonism [10]: 53%
- Antagonism [3]: 78%
- pKB [11]: 9.9

Structure (SMILES): CCCCOC(=O)Nc1ccc2cnn(Cc3ccc(C(=O)O)cc3OC)c2c1
- Antagonism [6]: 56%
- Protection [19]: 33%
- pKB [5]: 6.7

Structure (SMILES): COc1cc(CNS(=O)(=O)c2ccccc2)ccc1Cn1ccc2ccc(NC(=O)OC3CCCC3)cc21
- Antagonism [20]: inactive

Structure (SMILES): CCC(C(=O)Nc1ccc2cnn(Cc3ccc(C(=O)NS(=O)(=O)c4ccccc4)cc3OC)c2c1)c1ccccc1 (stereo unspecified)
- Antagonism [3]: 43%

Structure (SMILES): COc1cc(C(=O)NS(=O)(=O)c2ccccc2)ccc1Cn1ccc2ccc(NC(=O)CC3CCCC3)cc21
- Protection [21]: 43%
- Antagonism [10]: 50%
- Antagonism [3]: 92%
- pKB [5]: 9.6

Structure (SMILES): CCCCOC(=O)Nc1ccc2cnn(Cc3ccc(-c4nn[nH]n4)cc3OC)c2c1
- Antagonism [6]: 55%
- pKB [11]: 7.1

Structure (SMILES): COc1cc(C(=O)NS(=O)(=O)c2ccccc2C)ccc1Cn1ccc2ccc(NC(=O)CC3CCCC3)cc21
- Protection [22]: 40%
- pKB [11]: 9.9

Structure (SMILES): CCC(C(=O)Nc1ccc2ccn(Cc3ccc(C(=O)NS(=O)(=O)c4ccccc4)cc3OC)c2c1)c1ccccc1 (stereo unspecified)
- Antagonism [14]: 33%

Structure (SMILES): CCCCC(CC)C(=O)Nc1ccc2ccn(Cc3ccc(C(=O)O)cc3OCCCc3ccccc3)c2c1 (stereo unspecified)
- Antagonism [23]: 18%
